# Screening results deposited in PubChem by Broad Institute.
# This excerpt belongs to a sample that is enriched for hits.
# T cruzi growth = T. cruzi intracellular proliferation inhibitors, primary screen, cell-based, beta-gal Tulahuen parasites, NIH3T3 host, luminescence; 77,000 compounds, 5.9% hits; AID 624255, 2012; T. cruzi beta-gal in NIH3T3, GalScreen luminescence, 90 h; inhibition, % at 8.34 µM;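 active = mean inhibition above about 93%, with at least 55% of replicates each passing it, limit read from the data, passing the limit was not always enough; inconclusive = only one of those two conditions holds; inactive = neither condition holds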
# IDH1 R132H inh = inhibitors of IDH1 R132H reductase, primary screen, biochemical, plate reader, single point; Isocitrate dehydrogenase [NADP] cytoplasmic (Homo sapiens), O75874; diaphorase/resazurin fluorescence, 60 min; inhibition, % at 10 µM; 70,000 compounds, 0.18% hits; in the data active = inhibition above about 34%; inconclusive = no clear call, values can overlap the other calls; inactive = below about 11%
# GASC1 inh = inhibitors of GASC-1 (KDM4C) histone demethylase, primary screen, biochemical, single concentration HTS; GST-KDM4C 2-372, H3K9me3 peptide, LANCE TR-FRET; inhibition, % at 12.5 µM; AID 720574, 2013; 96,000 compounds, 0.15% hits; Lysine-specific demethylase 4C (Homo sapiens), Q9H3R0;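 active = mean replicate inhibition above about 25%, with at least 55% of replicates also reaching it, limit read from the data, passing the limit was not always enough; inconclusive = only one of those two conditions met; inactive = neither condition met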
# Target sequence (Q9H3R0 2-372 limits assumed): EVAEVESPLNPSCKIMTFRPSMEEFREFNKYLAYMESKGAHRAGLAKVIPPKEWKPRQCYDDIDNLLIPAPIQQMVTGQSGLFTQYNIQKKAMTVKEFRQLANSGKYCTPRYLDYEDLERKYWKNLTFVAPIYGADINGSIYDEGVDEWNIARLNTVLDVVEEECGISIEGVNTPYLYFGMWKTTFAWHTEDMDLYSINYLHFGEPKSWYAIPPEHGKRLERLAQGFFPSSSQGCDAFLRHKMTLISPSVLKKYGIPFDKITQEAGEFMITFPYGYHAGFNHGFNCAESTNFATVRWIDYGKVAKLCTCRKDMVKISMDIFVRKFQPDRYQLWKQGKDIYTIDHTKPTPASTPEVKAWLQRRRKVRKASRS
#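 Material: GST-tagged GASC-1 (JMJD2C) catalytic fragment, aa 2-372. Input: enzyme final amount 10 nM. Medium: HEPES buffer, pH 7.5, plus ascorbate. Reagent: H3K9me3 peptide substrate, Fe(II), 2-oxoglutarate. Doses: single dose. Times: reaction 30 min RT, detection step 1 h RT. Measured by: LANCE TR-FRET. Evaluation: Fall in 671/618 emission ratio as inhibition.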
# Numbers stand for hits; n = inactive; u = inconclusive; x = not tested or not shown.
SMILES,T cruzi growth,IDH1 R132H inh,GASC1 inh
CC(C)CC#Cc1ccc([C@H]2[C@@H](CO)N3CCCCN(S(=O)(=O)c4ccc(F)cc4)C[C@H]23)cc1,n,x,26
CCCCC#Cc1nc(NC)c2ncn(C3OC(CO)C(O)C3O)c2n1 (stereo unspecified),x,n,x
COc1ccc(OC)c(N(CC(=O)Nc2c(F)cccc2F)S(C)(=O)=O)c1,x,n,x
COC(=O)c1sccc1-c1ccc(-c2ccn(C(=O)c3ccc(Cl)cc3)n2)o1,x,n,x
C[C@@H]1CCCCO[C@@H](CN(C)C(=O)Cc2ccccc2)[C@@H](C)CN([C@H](C)CO)C(=O)c2cc(NC(=O)Nc3cccc4ccccc34)ccc2O1,n,x,n
N#C[C@H]1[C@H](c2ccc(-c3ccccc3)cc2)[C@H](CO)N1C(=O)Cc1ccccc1,n,x,n
O=c1[nH]c(=O)c2cc(Br)ccc2[nH]1,x,n,x
COc1ccc(C#Cc2cnc3c(c2)C(=O)N([C@H](C)CO)C[C@H](C)[C@H](CN(C)Cc2ccccc2)O3)cc1OC,n,n,n
COCc1cn(CC[C@@H]2CC[C@H](NC(=O)CCN3CCCCC3)[C@@H](CO)O2)nn1,n,68,67
COc1cccc2cc(C(=O)C3C(=O)C(=O)N(CCCN(C)C)C3c3ccccc3F)oc12 (stereo unspecified),x,n,x
CC(C)(C)c1ccccc1NC(=O)c1cccc(Cn2cc(Cl)cn2)c1,x,n,x
C[C@H]1CN([C@@H](C)CO)S(=O)(=O)c2ccc(C#CC3CC3)cc2O[C@H]1CN(C)Cc1ccccc1,n,n,n
CC(C)(C)C1CCc2c(sc3ncn(CC(=O)NCc4ccco4)c(=O)c23)C1 (stereo unspecified),x,n,x
C/C=C/c1ccc2c(c1)O[C@@H](CN(C)C(=O)Cc1cccnc1)[C@H](C)CN([C@@H](C)CO)S2(=O)=O,x,46,n
Cc1cccc(S(=O)(=O)N2CCCCN3[C@H](CO)[C@@H](c4ccc(C#C[C@@H](C)O)cc4)[C@@H]3C2)c1,n,x,n
N#Cc1ccccc1CSc1nnc(N)n1-c1ccccc1,x,n,x
COc1ccc(S(=O)(=O)N(C)C[C@@H]2Oc3cc(-c4cccc(F)c4)ccc3S(=O)(=O)N([C@H](C)CO)C[C@H]2C)cc1,x,n,n
COc1cc(NS(=O)(=O)c2ccc(NC(=O)c3csc(C)c3)cc2)nc(OC)n1,x,n,x
C/C=C/c1ccc([C@@H]2[C@H](CO)N(C(=O)c3cnccn3)C23CN(C(=O)C2CC2)C3)cc1,x,x,n
N[C@H]1CC[C@H](CCn2cc(C3CC3)nn2)O[C@@H]1CO,x,x,31
C[C@@H]1CCCCO[C@@H](CN(C)Cc2ccc(Cl)c(Cl)c2)[C@H](C)CN([C@H](C)CO)C(=O)c2cc(NC(=O)Nc3cccc4ccccc34)ccc2O1,n,n,n
Cc1ccc(NC(=O)COc2ccc(I)cc2)c(C(=O)O)c1,x,n,x
C[C@@H]1CCCCO[C@H](CN(C)S(=O)(=O)c2ccc(Cl)cc2)[C@H](C)CN([C@@H](C)CO)C(=O)c2cc(N(C)C)ccc2O1,n,n,n
O=C(CSc1nnc(-c2ccccc2[N+](=O)[O-])o1)c1cccs1,x,n,x
COc1ccc(-c2ccc([C@H]3[C@@H](CO)N4CCCCN(C(=O)c5ccc(F)cc5)C[C@H]34)cc2)cc1,n,x,n
SMILES,T cruzi growth,IDH1 R132H inh,GASC1 inh
Cc1ccc(S(=O)(=O)N(C)CC(=O)Nc2ccccc2C(N)=O)cc1,x,n,x
COc1ccc(S(=O)(=O)Nc2ccc3c(c2)[C@H]2C[C@@H](CC(=O)NCC4CC4)O[C@H](CO)[C@H]2O3)cc1,n,74,44
CNC[C@@H]1Oc2ccc(NS(=O)(=O)c3cn(C)cn3)cc2CC(=O)N([C@H](C)CO)C[C@@H]1C,98,n,n
CN(C)CC#Cc1ccc([C@@H]2[C@@H](CO)N3CCCCN(S(=O)(=O)c4ccccc4)C[C@@H]23)cc1,n,x,32
C[C@@H]1CN([C@@H](C)CO)C(=O)Cc2cc(NC(=O)Nc3ccc4c(c3)OCO4)ccc2O[C@@H]1CN(C)Cc1ccc(Oc2ccccc2)cc1,n,x,n
C[C@@H]1CCCCO[C@H](CN(C)C(=O)Nc2ccc(F)cc2)[C@H](C)CN([C@H](C)CO)C(=O)c2cc(NS(=O)(=O)c3ccc(F)cc3)ccc2O1,n,x,n
N#C[C@@H]1[C@H](c2ccc(C3=CCCC3)cc2)[C@H](CO)N1S(=O)(=O)c1cccc(F)c1,n,x,n
Cc1ccc(S(=O)(=O)NCC[C@H]2CC[C@@H](NC(=O)CC3CC3)[C@H](CO)O2)cc1,n,n,n
CN(C)c1ccc2c(c1)[C@@H]1C[C@H](CC(=O)N3CCc4ccccc4C3)O[C@@H](CO)[C@@H]1O2,101,n,n
COc1ccc(CN=Cc2ccc(C(F)(F)F)cc2)cc1,x,n,x
CC(C)CC#Cc1ccc([C@H]2[C@@H](CO)N3CCCCN(C(=O)Nc4ccccc4)C[C@H]23)cc1,n,x,n
O=C(COc1ccccc1[N+](=O)[O-])Nc1cccc(-c2nc3cc(Cl)cc(Cl)c3o2)c1,x,n,x
Cc1ccc(-c2ccc3c(c2)O[C@H](CN(C)C(=O)NC(C)C)[C@@H](C)CN([C@@H](C)CO)S3(=O)=O)cc1,n,n,n
COc1ccc(NC(=O)N(C)C[C@H]2Oc3cc(-c4cccc(C(=O)N(C)C)c4)ccc3S(=O)(=O)N([C@H](C)CO)C[C@H]2C)cc1,x,n,n
CCCN(C)C[C@H]1Oc2cc(C#Cc3ccccc3OC)ccc2S(=O)(=O)N([C@H](C)CO)C[C@H]1C,n,n,n
CCCC#Cc1ccc2c(c1)O[C@@H](CN(C)S(C)(=O)=O)[C@@H](C)CN([C@H](C)CO)S2(=O)=O,n,n,41
CCCN1[C@H](C(=O)N[C@@H](C)c2ccccc2)[C@@H](CO)[C@@H]2Cn3c(cccc3=O)[C@@H]21,x,x,38
O=C(NCC[C@@H]1CC[C@H](NS(=O)(=O)c2cccc(F)c2)[C@H](CO)O1)C1CCCC1,x,48,36
CC(C)CC#Cc1ccc2c(c1)O[C@@H](CN(C)C(=O)NC(C)C)[C@H](C)CN([C@@H](C)CO)S2(=O)=O,n,36,n
CCNc1nc(SCC(N)=O)nc(N2CCOCC2)n1,x,n,x
C/C=C/c1cnc2c(c1)C(=O)N([C@H](C)CO)C[C@@H](C)[C@H](CN(C)S(=O)(=O)c1ccccc1F)O2,x,n,n
Cc1noc(C)c1NC(=O)N(C)C[C@@H]1Oc2cc(C#CCN(C)C)ccc2S(=O)(=O)N([C@H](C)CO)C[C@H]1C,n,44,52
C[C@@H]1CN([C@@H](C)CO)S(=O)(=O)c2ccc(-c3ccncc3)cc2O[C@H]1CN(C)S(=O)(=O)c1ccccc1F,x,n,n
CN(C)c1ccc2c(c1)[C@@H]1C[C@@H](CC(=O)N3CCOCC3)O[C@@H](CO)[C@@H]1O2,n,n,44
O=C(Nc1ccc(S(=O)(=O)Nc2ncccn2)cc1)c1c(Cl)cccc1Cl,x,n,x
COc1cccc(-c2ccc3c(c2)O[C@@H](CN(C)Cc2ccncc2)[C@@H](C)CN([C@H](C)CO)S3(=O)=O)c1,x,n,42
